pIC50: −log10 of the molar value. Each block holds one compound with its values, some of them ahead of it.
How the values were obtained:
Nucleic Acid [1] = experiment: Ratio of drug level in rat liver after 6 hrs to EC50 for HCV isolate Con1 in presence of 40% human serum; type: tissue-based
Nucleic Acid [2] = experiment: Ratio of drug level in rat liver after 12 hrs to EC50 for HCV isolate Con1 in presence of 40% human serum; type: tissue-based
[3] = Plasma concentration in rat at 5 mg/kg, po after 6 hrs; type: ADME, organism-based; parameters: dose 5 mg/kg, route oral
How it was run: (§1)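 Vehicle DMSO:PEG400 (10:90, v/v). Dosing at 5 mg/kg in rat and monkey; dog 5 mg/kg or 2.5 mg/kg. Protein precipitation with acetonitrile, then LC-MS/MS in negative-ion MRM (m/z 516.2→437.0) against spiked standards with internal standard.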

[4] = Plasma concentration in rat at 5 mg/kg, po after 12 hrs; type: ADME, organism-based; parameters: dose 5 mg/kg, route oral; how it was run: as §1
[5] = Ratio of drug level in liver to plasma in rat at 5 mg/kg, po after 6 hrs; type: ADME, organism-based; parameters: dose 5 mg/kg, route oral
How it was run: (§2)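 Rats dosed orally at 5 mg/kg, four groups, sacrificed at 6 and 12 h. Plasma and liver homogenate extracted by acetonitrile protein precipitation with internal standard and quantified by LC-MS (negative-ion MRM). Liver/plasma ratio taken from the two concentrations.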

[6] = Ratio of drug level in liver to plasma in rat at 5 mg/kg, po after 12 hrs; type: ADME, organism-based; parameters: dose 5 mg/kg, route oral; how it was run: as §2
[7] = Drug level in rat liver at 5 mg/kg, po after 6 hrs; type: ADME, organism-based; parameters: dose 5 mg/kg, route oral; settings: read-out: Drug uptake; how it was run: as §2
[8] = Drug level in rat liver at 5 mg/kg, po after 12 hrs; type: ADME, organism-based; parameters: dose 5 mg/kg, route oral; settings: read-out: Drug uptake; how it was run: as §2
[9] = Inhibition of HCV isolate BK NS5B polymerase after 3 hrs by scintillation counting
[10] = Inhibition of HCV isolate H77 NS5B polymerase after 3 hrs by scintillation counting

SMILES: CC(C)(C)CC[C@@]1(C)C(=O)C(C2=NS(=O)(=O)c3cc(NS(C)(=O)=O)ccc3N2)=C(O)c2ccccc21
Ratio (Nucleic Acid [1]): 1400 | Ratio (Nucleic Acid [2]): 270

SMILES: CC(C)CC[C@@]1(C)C(=O)C(C2=NS(=O)(=O)c3cc(NS(C)(=O)=O)ccc3N2)=C(O)c2ccccc21
concentration at 6 h [3]: 445 nM | concentration at 12 h [4]: 135 nM | Kp at 6 h [5]: 17 | Kp at 12 h [6]: 20 | concentration at 6 h [7]: 3800 ng/g | concentration at 12 h [8]: 1430 ng/g

pIC50 [9]: 6.29 | pIC50 [10]: 6.35
SMILES: CC(C)(C)CC[C@]1(C)C(=O)C(C2=NS(=O)(=O)c3cc(NS(C)(=O)=O)ccc3N2)=C(O)c2ccccc21
